Screens: PubChem BioAssay, several laboratories
In the library only some 7.2% were active in any assay of this set; here they are far more common.
HEK293 NFkB inh: inhibitors of the PMA/ionomycin-induced NF-kB reporter in HEK293 cells; HEK-293 NF-kB luciferase reporter, luminescence; inhibition, % at 3 µM; 0.21% of 62,000 active;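 active means inhibition above the mean of all tested compounds plus 3 SD, cut at about 40% in these data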
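Signal: luciferase luminescence; Material: HEK-293 cells with stable firefly luciferase reporter driven by four HIV NF-kB elements; Probe or stimulus: PMA with ionomycin; Replication: tested once; Times: 1 h compound pretreatment, then 16 h stimulation at 37 °C, 5% CO2; Benchmarks: DMSO and 10 µM reference inhibitor; Evaluation: per-plate % inhibition versus controls.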
hDAT+cocaine: modulates human dopamine transporter uptake under cocaine | Q01959 | LLC-PK1 hDAT cells, [14C]-dopamine uptake with cocaine IC80; actives deviate in either direction | B-score at 10 µM | 1.3% of 110,000 active;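 active means Z score or B-score, a plate-position-corrected score, falls beyond the plate's 99.7% confidence bounds, in either direction; inactive means both scores lie inside the 99.7% bounds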
D1 mod: D1 dopamine receptor (human) allosteric modulation; P21728; HEK293 D1, CRE-luciferase, dopamine EC30 potentiation; actives deviate in either direction; B-score at 10 µM; 5.9% of 58,000 active;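 active means luminescence count or its row- and column-corrected plate score outside the 99.7% band of the plate's sample wells, on either side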
Target sequence (P21728 whole entry, looked up): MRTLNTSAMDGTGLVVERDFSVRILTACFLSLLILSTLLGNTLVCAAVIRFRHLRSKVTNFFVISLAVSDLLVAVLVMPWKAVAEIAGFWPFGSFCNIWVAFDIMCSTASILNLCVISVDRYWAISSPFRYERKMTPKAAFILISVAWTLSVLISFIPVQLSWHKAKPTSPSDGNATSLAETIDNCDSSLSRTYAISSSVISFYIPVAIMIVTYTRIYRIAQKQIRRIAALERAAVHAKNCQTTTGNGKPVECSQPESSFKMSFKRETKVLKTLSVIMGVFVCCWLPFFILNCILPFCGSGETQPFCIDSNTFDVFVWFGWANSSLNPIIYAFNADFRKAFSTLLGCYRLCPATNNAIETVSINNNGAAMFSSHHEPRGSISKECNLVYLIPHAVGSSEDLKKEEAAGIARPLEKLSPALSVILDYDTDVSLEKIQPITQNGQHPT
M1 antagonist: blocks the rat M1 muscarinic receptor response to acetylcholine; P08482; AID 628; B-score at 10 µM; 3.4% of 64,000 active; CHO-M1 cells, Fluo-4 calcium, ACh EC80 antagonist mode; active compounds read low;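 active means calcium fluorescence response, raw or row-and-column corrected B-score, differing from the plate sample mean either way at a set confidence level, mostly lower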
BAP1 inh: inhibitors of human BAP1 deubiquitinase. Q92560. calls only at 20 µM. 0.48% of 72,000 active. AID 436. recombinant BAP1, Ub-AMC hydrolysis fluorescence kinetic; active compounds read low;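 active means activity remaining at or below 50% of control, provided the compound also passes the data quality filters; inactive means the rest, including low values that fail the filters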
M1 ag: M1 muscarinic receptor agonism | CHO-M1 cells, Fluo-4 calcium fluorescence, agonist mode; active compounds read high | B-score at 10 µM | 3% of 64,000 active | AID 626;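 active means fluorescence rise, raw or as B-score row- and column-corrected plate score, outside the 99.7% band of its plate's samples, either direction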
D1 PAM confirm: confirmation of human D1 dopamine receptor allosteric modulators; shares compounds with D1 mod; HEK293 D1 CRE-luciferase, dopamine EC30 potentiation; active compounds read high; luminescence at 10 µM; 88% of 2,200 active;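 active means luminescence in either of two replicates above the same-plate mean plus 3 SD of the low-dose dopamine control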
D1 no dopamine: secondary test of D1 modulators: activity without dopamine | HEK293 D1 CRE-luciferase, luminescence, no dopamine; active compounds read high | 0.8% of 1,900 active | shares compounds with D1 mod | AID 646 | luminescence at 10 µM; in the data active means luminescence above about 3900
Isoprot counter: alters isoproterenol CRE-luciferase response in HEK293 cells; HEK293 D1 CRE-luciferase, isoproterenol EC30 counter-screen; shares compounds with D1 mod; AID 647; calls only at 10 µM; 63% of 2,200 active;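 active means luminescence in either replicate above plate mean of wells with a partly effective reference agonist dose plus 3 SD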;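 further: isoproterenol raises cAMP through native beta-adrenoceptor Gs so signal bypasses D1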
Hits are given with their value; n = inactive; x = not tested or not shown; + = active, no number.

SMILES | HEK293 NFkB inh | hDAT+cocaine | D1 mod | M1 antagonist | BAP1 inh | M1 ag | D1 PAM confirm | D1 no dopamine | Isoprot counter
CCCSc1nc2c(c(=O)n1CC)SC(C)C2 (centres undefined) | n | x | 4.7 | n | n | n | 10748 | n | +
Cc1nnc(SC(C)C(=O)Nc2ccc3c(c2)OCCO3)s1 (centres undefined) | n | n | n | n | n | n | x | x | x
C/C(Cl)=C\Cn1c(Nc2ccccc2)nc2c1c(=O)n(C)c(=O)n2C | n | n | 14 | n | n | n | 11964 | x | +
CC(=O)Oc1c(Cl)cc(N(C(C)=O)S(=O)(=O)c2ccc(C)cc2)c2ccccc12 | x | x | x | x | n | x | x | x | x
COc1ccc(C(=O)n2nc(-c3ccccc3)nc2N)cc1OC | n | n | 6.1 | n | n | n | 15096 | n | +
CCC(=O)c1ccc(N2CCOCC2)c(F)c1 | x | n | x | x | x | x | x | x | x
COc1c(S(=O)(=O)N2CCCC2)ccc(Cl)c1Cl | n | n | 5.4 | n | n | n | 10616 | n | +
COc1ccc(/C=C2\CCc3ccccc3C2=O)cc1OC | x | n | x | x | x | x | x | x | x
COc1ccc(/C=N/O)cc1COc1ccc(NC(C)=O)cc1 | n | n | 4.7 | n | n | n | 6740 | n | +
CC(=O)Oc1cccc(C2C3=C(CC(C)(C)CC3=O)Nc3ccccc3N2C(=O)c2ccccc2)c1 (centres undefined) | x | x | x | x | n | x | x | x | x
CSc1ncccc1C(=O)OCc1ccccc1F | n | n | 10 | n | n | n | 16732 | n | +
O=C(NCc1ccco1)c1cccnc1-c1nc2ccccc2s1 | n | x | 5.93 | n | n | n | 11260 | n | +
CCn1cc(C(=O)NC2CCc3ccccc32)c(=O)c2ccc(C)nc21 (centres undefined) | n | n | n | n | n | n | x | x | x
CCCCOc1ccc(CC(=O)NO)cc1 | x | n | 33 | n | n | n | 18936 | x | +
Cc1c(C(=O)NCC(C)C)sc2nc(-c3ccc(F)cc3)cn12 | n | n | n | n | n | n | x | x | x
O=C(Cn1c2ccccc2c(=O)c2ccccc21)NCc1ccco1 | x | x | x | x | n | x | x | x | x
CCOC(=O)c1cc(-c2ccc(C)o2)nn1CCC#N | n | n | 5.6 | n | x | n | 19640 | n | +
CC(C)COC(=O)c1ccc2c(c1)C(=O)N(c1ccc(Oc3ccccc3)cc1)C2=O | x | x | x | x | n | x | x | x | x
CC(C)(C)CC(C)(C)Nc1c(-c2ccc(O)cc2)nc2cnccn12 | x | n | x | x | x | x | x | x | x
Cc1ccc(-c2cc(C(F)(F)F)n3ncc(C(=O)N(C)CCc4ccccn4)c3n2)cc1 | x | x | x | x | n | x | x | x | x
Cc1ccc(C(O)c2nc3ccccc3n2C(C)C)cc1 (centres undefined) | n | x | x | n | n | n | x | x | x
CCOc1ccc(NC(=O)CC23CC4CC(CC(C4)C2)C3)cc1 | x | x | x | x | n | x | x | x | x
CCOc1ccc(C(=O)NCC(=O)OC(C)C(=O)NCc2ccco2)cc1OCC (centres undefined) | n | n | 6 | n | n | n | n | x | +
COc1cc2c(cc1OC)-c1cc(NCc3ccccn3)nc(=O)n1CC2 | n | n | 5.2 | n | n | n | 10588 | n | +
Cc1ccc(-n2nc(C)cc2N)cc1 | x | x | x | x | n | x | x | x | x
SMILES | HEK293 NFkB inh | hDAT+cocaine | D1 mod | M1 antagonist | BAP1 inh | M1 ag | D1 PAM confirm | D1 no dopamine | Isoprot counter
CC(C)c1ccc(-c2nc(N3CCCCC3)[nH]c(=O)c2C#N)cc1 | n | n | 5.5 | n | n | n | 19464 | n | n
COC(=O)C(CC(C)C)NC(=O)CSc1nnc2c(n1)[nH]c1ccccc12 (centres undefined) | x | x | x | x | n | x | x | x | x
Cc1ccc(S(=O)(=O)NCC(=O)O)cc1 | x | x | x | x | n | x | x | x | x
NC(=O)COc1c(-c2ccccc2)oc2ccccc2c1=O | n | n | 2.6 | n | n | n | 15448 | n | +
CN(C)c1ccc(C(CC(=O)O)NC(=O)c2ccc(Cl)cc2)cc1 (centres undefined) | n | n | 18 | n | n | n | n | x | n
CCOC(=O)c1c(NC(=O)CSc2nnnn2C)sc(C)c1C | n | n | n | n | n | n | x | x | x
CC1CCC2C(=O)N(c3ccc(OC(=O)c4ccccc4Br)cc3)C(=O)C2C1 (centres undefined) | x | x | x | x | n | x | x | x | x
NC(=O)N1CCN(C(=O)c2ccco2)CC1 | x | n | x | x | x | x | x | x | x
COc1cccc(/C=N/n2c(C)nc3ccccc3c2=O)c1O | n | n | n | n | n | n | x | x | x
COc1ccc(C(=O)COC(=O)CCN=C2NS(=O)(=O)c3ccccc32)cc1OC | n | n | 4.6 | n | n | n | 13264 | n | +
CCOC(=O)c1[nH]cnc1C(=O)Nc1ccncc1 | n | n | 13 | n | n | n | 14788 | n | +
CC(C)N1CC2(c3ccccc31)N1CC3(C)CN2CC(C)(C1)C3=O (centres undefined) | x | x | x | x | n | x | x | x | x
CCc1nc(C)c(C#N)c2cc(OC)c(OC)cc12 | n | n | 4.4 | n | n | n | 11084 | n | +
COc1ccc(-c2noc(COc3ccc(C)c(C)c3)n2)cc1OC | n | n | 4.5 | n | n | n | 9288 | x | +
C=CCOC(=O)c1[nH]c2c(c1C)C(=O)CC(c1ccco1)C2 (centres undefined) | n | n | n | n | n | n | x | x | x
COc1cc2c(cc1OC)C(C)N(C(=O)c1cc3n(n1)C(C(F)(F)F)CC(c1ccco1)N3)CC2 (centres undefined) | n | n | 6 | n | n | n | 12888 | n | +
CCn1c2ccccc2c2nc3cc(S(=O)(=O)N4CCOCC4)ccc3nc21 | n | x | 6.5 | n | n | n | 15708 | n | +
CCSc1nc2cc(C(=O)OC)ccc2c(=O)n1CC | n | n | 10.2 | n | n | n | 13500 | n | +
COc1ccc(-c2noc(CSc3nnc(-c4ccncc4)n3-c3ccc(F)cc3)n2)cc1OC | n | n | 4.6 | n | n | n | 10824 | n | n
CCOc1cc2c(C#N)c(N3CCOCC3)nc(N)c2c(N)n1 | n | n | 12 | n | x | n | 11932 | n | +
Cc1nc(-c2ccccc2O)n(S(=O)(=O)N(C)C)n1 | n | n | 5.5 | n | n | n | 8136 | n | +
COc1ccccc1CC(=O)N1CCCCC1 | x | x | x | x | n | x | x | x | x
CCCCc1nnc2n1N=C(c1ccc(Br)cc1)CS2 | x | x | x | x | n | x | x | x | x
